# Data reported in ChEMBL document CHEMBL4689842, “EUbOPEN Chemogenomics Library wave 1” (2021).
# Where “and” joins values, the source holds several entries; their conditions need not be identical. Identical values can stand only once.
# What was measured:
# Format in all cases: toxicity, cell-based
# Fibroblast = test: Multiplex assay against human fibroblast
# How it was run: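 Tubulin, mitochondrial-mass and membrane-permeability phenotypes are per cents of healthy-nucleus cells. Cells were gated by CellPathfinder machine learning into Hoechst high-intensity objects or normal cells, normal cells into healthy, pyknosed or fragmented nuclei, and pyknosed cells into mitotic or apoptotic. Before that, live cells stained at seeding with Hoechst33342, BioTracker Green Microtubule Cytoskeleton Dye, MitoTracker Red and Annexin V Alexa Fluor 680 were imaged on a CQ1 microscope at 37°C and 5% CO2 after compound addition.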
# HEK-293T = test: Incucyte cell viability with HEK293T; settings: human, 10 µM, compound concentration 10 uM; also: filed as whole numbers so only -1 and 0 and 1 occur
# U2OS = test: Incucyte cell viability with U2OS; settings: human, 10 µM, compound concentration 10 uM; also: filed as whole numbers so only -1 and 0 and 1 occur
# [1] = 12 h, 1 µM, compound concentration 1 uM, replicate 1
# [2] = 12 h, 1 µM, compound concentration 1 uM, replicate 2
# [3] = 12 h, 10 µM, compound concentration 10 uM, replicate 1
# [4] = 12 h, 10 µM, compound concentration 10 uM, replicate 2
# [5] = 24 h, 1 µM, compound concentration 1 uM, replicate 1
# [6] = 24 h, 1 µM, compound concentration 1 uM, replicate 2
# [7] = 24 h, 10 µM, compound concentration 10 uM, replicate 1
# [8] = 24 h, 10 µM, compound concentration 10 uM, replicate 2
# [9] = 48 h, 10 µM, compound concentration 10 uM, replicate 1
# [10] = 48 h, 10 µM, compound concentration 10 uM, replicate 2
# [11] = 6 h, replicate number 1, timepoint 6 hours
# [12] = 18 h, replicate number 1, timepoint 18 hours
# [13] = 24 h, replicate number 1, timepoint 24 hours
structure (smiles),measurement,setting,value
Cc1c(Nc2ccc(S(=O)(=O)N3CCN(C)CC3)cc2F)nc2ccc(-c3cnn(C4CC4)c3)cn2c1=O,Population Apoptotic (%),Fibroblast; [1],66%
same,Population Fragmented Nuclei (%),Fibroblast; [1],29%
same,Population Healthy Nuclei (%),Fibroblast; [1],57%
same,Population Hoechst High Intensity Objects (%),Fibroblast; [1],11%
same,Population Membrane Permeable-Phenotype (%),Fibroblast; [1],9%
same,Population Mitochondria Different-Phenotype (%),Fibroblast; [1],4%
same,Population Mitotic Cells (%),Fibroblast; [1],33%
same,Population Normal (%),Fibroblast; [1],88%
same,Population Pyknosed Nuclei (%),Fibroblast; [1],12%
same,Population Tubulin-Different-Phenotype (%),Fibroblast; [1],4%
same,Total Cell Count,Fibroblast; [1],222
same,Population Apoptotic (%),Fibroblast; [2],50%
same,Population Fragmented Nuclei (%),Fibroblast; [2],49%
same,Population Healthy Nuclei (%),Fibroblast; [2],40%
same,Population Hoechst High Intensity Objects (%),Fibroblast; [2],24%
same,Population Membrane Permeable-Phenotype (%),Fibroblast; [2],0%
same,Population Mitochondria Different-Phenotype (%),Fibroblast; [2],0%
same,Population Mitotic Cells (%),Fibroblast; [2],50%
same,Population Normal (%),Fibroblast; [2],75%
same,Population Pyknosed Nuclei (%),Fibroblast; [2],10%
same,Population Tubulin-Different-Phenotype (%),Fibroblast; [2],0%
same,Total Cell Count,Fibroblast; [2],73
same,Population Apoptotic (%),Fibroblast; [3],67% and 50%
same,Population Fragmented Nuclei (%),Fibroblast; [3],32% and 29%
same,Population Healthy Nuclei (%),Fibroblast; [3],39% and 54%
same,Population Hoechst High Intensity Objects (%),Fibroblast; [3],45% and 41%
same,Population Membrane Permeable-Phenotype (%),Fibroblast; [3],19% and 13%
same,Population Mitochondria Different-Phenotype (%),Fibroblast; [3],3% and 4%
same,Population Mitotic Cells (%),Fibroblast; [3],32% and 50%
same,Population Normal (%),Fibroblast; [3],54% and 58%
same,Population Pyknosed Nuclei (%),Fibroblast; [3],27% and 16%
same,Population Tubulin-Different-Phenotype (%),Fibroblast; [3],30% and 20%
same,Total Cell Count,Fibroblast; [3],373 and 542
same,Population Apoptotic (%),Fibroblast; [4],78% and 64%
same,Population Fragmented Nuclei (%),Fibroblast; [4],34% and 56%
same,Population Healthy Nuclei (%),Fibroblast; [4],42%
same,Population Hoechst High Intensity Objects (%),Fibroblast; [4],79% and 58%
same,Population Membrane Permeable-Phenotype (%),Fibroblast; [4],11% and 8%
same,Population Mitotic Cells (%),Fibroblast; [4],21% and 35%
same,Population Normal (%),Fibroblast; [4],20% and 41%
same,Population Tubulin-Different-Phenotype (%),Fibroblast; [4],6% and 8%
same,Population Apoptotic (%),Fibroblast; [5],85%
same,Population Fragmented Nuclei (%),Fibroblast; [5],26%
same,Population Healthy Nuclei (%),Fibroblast; [5],60%
same,Population Hoechst High Intensity Objects (%),Fibroblast; [5],12%
same,Population Membrane Permeable-Phenotype (%),Fibroblast; [5],5%
same,Population Mitochondria Different-Phenotype (%),Fibroblast; [5],2%
same,Population Mitotic Cells (%),Fibroblast; [5],14%
same,Population Normal (%),Fibroblast; [5],87%
same,Population Pyknosed Nuclei (%),Fibroblast; [5],13%
same,Population Tubulin-Different-Phenotype (%),Fibroblast; [5],4%
same,Total Cell Count,Fibroblast; [5],230
same,Population Apoptotic (%),Fibroblast; [6],80%
same,Population Fragmented Nuclei (%),Fibroblast; [6],58%
same,Population Healthy Nuclei (%),Fibroblast; [6],34%
same,Population Hoechst High Intensity Objects (%),Fibroblast; [6],20%
same,Population Membrane Permeable-Phenotype (%),Fibroblast; [6],8%
same,Population Mitochondria Different-Phenotype (%),Fibroblast; [6],12%
same,Population Mitotic Cells (%),Fibroblast; [6],20%
same,Population Normal (%),Fibroblast; [6],79%
same,Population Pyknosed Nuclei (%),Fibroblast; [6],6%
same,Population Tubulin-Different-Phenotype (%),Fibroblast; [6],8%
same,Total Cell Count,Fibroblast; [6],91
same,Population Apoptotic (%),Fibroblast; [7],46% and 54%
same,Population Fragmented Nuclei (%),Fibroblast; [7],40% and 29%
same,Population Healthy Nuclei (%),Fibroblast; [7],46% and 57%
same,Population Hoechst High Intensity Objects (%),Fibroblast; [7],42% and 34%
same,Population Membrane Permeable-Phenotype (%),Fibroblast; [7],21%
same,Population Mitotic Cells (%),Fibroblast; [7],53% and 45%
same,Population Normal (%),Fibroblast; [7],57% and 65%
same,Population Pyknosed Nuclei (%),Fibroblast; [7],13%
same,Population Tubulin-Different-Phenotype (%),Fibroblast; [7],37% and 21%
same,Total Cell Count,Fibroblast; [7],395 and 524
same,Population Apoptotic (%),Fibroblast; [8],60% and 68%
same,Population Fragmented Nuclei (%),Fibroblast; [8],58% and 33%
same,Population Healthy Nuclei (%),Fibroblast; [8],37% and 44%
same,Population Hoechst High Intensity Objects (%),Fibroblast; [8],58% and 77%
same,Population Membrane Permeable-Phenotype (%),Fibroblast; [8],13% and 9%
same,Population Mitochondria Different-Phenotype (%),Fibroblast; [8],23% and 0%
same,Population Mitotic Cells (%),Fibroblast; [8],40% and 31%
same,Population Normal (%),Fibroblast; [8],41% and 22%
same,Population Apoptotic (%),Fibroblast; [9],57%
same,Population Fragmented Nuclei (%),Fibroblast; [9],39%
same,Population Healthy Nuclei (%),Fibroblast; [9],47%
same,Population Hoechst High Intensity Objects (%),Fibroblast; [9],43%
same,Population Membrane Permeable-Phenotype (%),Fibroblast; [9],14%
same,Population Mitochondria Different-Phenotype (%),Fibroblast; [9],1%
same,Population Mitotic Cells (%),Fibroblast; [9],42%
same,Population Normal (%),Fibroblast; [9],56%
same,Population Pyknosed Nuclei (%),Fibroblast; [9],13%
same,Population Tubulin-Different-Phenotype (%),Fibroblast; [9],31%
same,Total Cell Count,Fibroblast; [9],344
same,Population Apoptotic (%),Fibroblast; [10],60%
same,Population Healthy Nuclei (%),Fibroblast; [10],57%
same,Population Hoechst High Intensity Objects (%),Fibroblast; [10],19%
same,Population Membrane Permeable-Phenotype (%),Fibroblast; [10],16%
same,Population Mitotic Cells (%),Fibroblast; [10],40%
same,Population Normal (%),Fibroblast; [10],80%
same,Population Pyknosed Nuclei (%),Fibroblast; [10],3%
same,Population Tubulin-Different-Phenotype (%),Fibroblast; [10],24%
same,Total Cell Count,Fibroblast; [10],159
same,Growth Rate,"HEK-293T; 0 h, replicate number 1, timepoint 0 hours",1
same,Growth Rate,HEK-293T; [11],0
same,Growth Rate,"HEK-293T; 12 h, replicate number 2, timepoint 12 hours",1
same,Growth Rate,HEK-293T; [12],1
same,Growth Rate,HEK-293T; [13],1
same,Growth Rate,"U2OS; 0 h, replicate number 2, timepoint 0 hours",0
same,Growth Rate,U2OS; [11],1
same,Growth Rate,"U2OS; 12 h, replicate number 1, timepoint 12 hours",0
same,Growth Rate,U2OS; [12],0
same,Growth Rate,"U2OS; 18 h, replicate number 2, timepoint 18 hours",1
same,Growth Rate,U2OS; [13],0
same,Growth Rate,"U2OS; 24 h, replicate number 2, timepoint 24 hours",1
